Experimental data of several laboratories.
Each line is one published result; the experiments were not run side by side.
Target: Mitogen-activated protein kinase 7 (MAPK7, Homo sapiens, UniProt Q13164)

Compound	effect on	mode	method	tested at	endpoint	value
Cc1sc(C(=O)NC2COC2)cc1-n1cc(NC(=O)Nc2c(F)cccc2Cl)cn1	enzyme activity	inhibitor		10 µM	remaining activity	95.7%
O=C(Nc1ccc(Oc2ccc(F)cc2)cc1)N1CCc2ncccc2[C@H]1c1ccc(F)cc1	cell-free assay		competition with immobilised ligand	1 µM	remaining binding	96%
FC(F)(F)Oc1cccc(-c2cnc3ccc(-c4ccncc4)nn23)c1	enzyme activity	inhibitor	radiometric	5 µM	activity vs control	56%
CC/C(=N\NC(=O)NCc1cccc(O)c1)c1ccc(O)c(C)c1O	enzyme activity	inhibitor		0.1 µM	inhibition	-1.7%
COc1cc(/C=C/C(=O)CC(=O)/C=C/c2ccc(O)c(OC)c2)ccc1O	enzyme activity	inhibitor		1 µM	activity vs control	62%
c1ccc(CNc2nc(N3CCOc4ccccc43)nc3c2CCCC3)cc1	target engagement in cells	inhibitor	chemoproteomics	20 mM	inhibition	-6.4%
COc1cc(Nc2cnc(C#N)c(O[C@H](C)CN(C)C)n2)ncc1-c1cnn(C)c1	enzyme activity	inhibitor	radiometric	10 µM	remaining activity	85%
O=C(Nc1cnn(-c2csc(C(=O)NC3COC3)c2)c1)Nc1c(F)cccc1Cl	enzyme activity	inhibitor		5 µM	remaining activity	75.9%
Cc1nc(N2CC[C@@H](O)C2)ncc1-c1cc(C(F)(F)F)cc2[nH]ncc12	binding		competition with immobilised ligand	1 µM	remaining binding	83%
CC(C)(C)c1nc(-c2cccc(NS(=O)(=O)c3c(F)cccc3F)c2F)c(-c2ccnc(N)n2)s1	enzyme activity	inhibitor	radiometric	1 µM	remaining activity	74%
Cc1nccc(COC(=O)N2C[C@@H]3[C@@H](CNC(=O)c4ccc5[nH]nnc5c4)[C@@H]3C2)n1	cell-free assay		competition with immobilised ligand	1 µM	remaining binding	98%
Nc1ncnc2occ(-c3ccc(NC(=O)Nc4cc(C(F)(F)F)ccc4F)cc3)c12	cell-free assay	inhibitor		20 µM	remaining signal	1.6%
